Assay outcomes as filed in PubChem.
KCNQ1 act: potentiators or activators of KCNQ1 channel, primary screen, cell-based, thallium flux, high-throughput; CHO-K1 KCNQ1, thallium flux FluxOR fluorescence; active compounds read high; Potassium voltage-gated channel subfamily KQT member 1 (Homo sapiens), P51787; B-score at 10 µM; actives 0.35% (n = 310,000);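 active = fluorescence ratio B-score, a plate-corrected score, at least three library SD, with initial intensity B-score within 5 SD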
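Doses: Single concentration per compound, DMSO matched to controls | Test system: KCNQ1-transfected CHO-K1 cells | Timing: 90 min dye loading and 20 min compound exposure, both at room temperature | Measured by: Kinetic FluxOR thallium fluorescence, 10-s 1-Hz baseline, 110-s post-stimulus read | Medium: Assay buffer with matched DMSO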
KCNK3 block: human KCNK3 channel inhibitors, primary screen, CHO cells, FluxOR thallium flux, B-score | Potassium channel subfamily K member 3 (Homo sapiens), O14649 | FluxOR fluorescence; active compounds read low | B-score at 10 µM | actives 0.84% (n = 340,000) | AID 602410, 2012;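 active = B-score under library mean minus 4 SD, starting fluorescence ratio at most library mean plus 5 SD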;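 also: more negative B-score means stronger inhibition of thallium flux through KCNK3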
hERG protect: hERG rescue from dofetilide block, primary screen, cell-based, CHO-hERG, FluxOR thallium flux, dofetilide IC70; Voltage-gated inwardly rectifying potassium channel KCNH2 (Homo sapiens), Q12809; dofetilide IC70 present; activation (rescue from dofetilide block), less the hit threshold, % at 10 µM; actives 0.51% (n = 310,000);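 active = activation above the mean of controls blocked by dofetilide plus 5 SD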;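 also: thallium influx through hERG after potassium depolarization seen as dye fluorescence rise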
KCNK9 block: KCNK9 potassium channel inhibitors, primary screen, HEK293 cells, thallium flux; B-score at 10 µM; actives 1.2% (n = 310,000); FluxOR thallium flux fluorescence; active compounds read low; Potassium channel subfamily K member 9 (Homo sapiens), Q9NPC2;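 active = ratio B-score over 3 SD below the library mean, with starting fluorescence within 5 SD of its mean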;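 also: negative B-score means less thallium flux so channel inhibition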
KCNQ1 inh: inhibitors of human KCNQ1 channel, primary screen, cell-based, thallium flux, high-throughput; Potassium voltage-gated channel subfamily KQT member 1 (Homo sapiens), P51787; CHO-K1 KCNQ1, FluxOR thallium flux fluorescence; active compounds read high; B-score at 10 µM; actives 1.3% (n = 310,000); AID 2642, 2010;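 active = compounds whose thallium flux B-score, printed positive for inhibition, exceeds three library SD while starting fluorescence stays within three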;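 also: channel opened by potassium depolarization with thallium stimulus after 20 min compound exposure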
KCC2 mod: KCC2 cotransporter modulators, thallium flux, primary screen, cell-based, HEK293 KCC2, FluoZin-2 fluorescence, MLSMR; AID 1456, 2008; Solute carrier family 12 member 5 (Homo sapiens), Q9H2X9; actives 2.2% (n = 190,000); KCC2 cells, thallium flux FluoZin-2 fluorescence; B-score of Tl+ flux slope (higher = more flux/activation; lower = inhibition) at 10 µM;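 active = thallium flux slope and its plate-corrected score both differing from the plate sample mean at a set confidence after two filtering rounds, in either direction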;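 also: slope of fluorescence scaled to starting intensity during 10 to 20 s after thallium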
KCC2 secondary: KCC2 modulators in sodium-free buffer, confirmation, cell-based, HEK293 KCC2, thallium flux, secondary assay; shares compounds with KCC2 mod; FluoZin2 fluorescence; active compounds read high; normalised thallium flux (F/F0 slope) at 10 µM; actives 15% (n = 3,700); AID 1713, 2009;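 active = thallium flux slope above the same plate's solvent-only control mean plus 3 SD; inconclusive = the two replicate wells disagree; inactive = no significant difference from solvent-only control wells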
KCC2 bumet counter: thallium flux persisting under bumetanide in KCC2 cells, confirmation, counter-screen for KCC2 modulator project, cell-based, HEK293 KCC2, FluoZin2, secondary assay 3 | shares compounds with KCC2 mod | actives 49% (n = 3,700) | normalized thallium flux at 10 µM | HEK293-KCC2 + bumetanide/ouabain; active compounds read high | AID 1714, 2009;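 active = thallium entry rate above the same plate's blocked-transporter control wells by more than 3 SD; inconclusive = the two repeat wells disagree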;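 also: raw slope of fluorescence over initial fluorescence between 10 and 20 s after thallium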
KCC2 secondary2: KCC2 modulators without ouabain present, confirmation, cell-based, HEK293 KCC2, thallium flux, FluoZin2, secondary assay 2 | shares compounds with KCC2 mod | thallium flux FluoZin2 fluorescence; actives lie on both sides; F/F0 rise rate, 10–20 s post-thallium | normalized thallium flux at 10 µM | actives 23% (n = 3,700);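 active = thallium flux slope more than 3 SD above or below the plate's solvent-only control mean, mostly below; inconclusive = the two repeat wells disagreed; inactive = no significant shift from solvent-only controls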;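 also: raw slope with 0.1% DMSO as baseline and bumetanide as block control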
HEK293 Tl flux: thallium flux modulation in parental HEK cells, confirmation, counter-screen for KCC2 modulator project, cell-based, counterscreen 1; actives 46% (n = 3,700); shares compounds with KCC2 mod; HEK293 parental cells, thallium flux FluoZin2, ouabain; baseline-ratio fluorescence slope, 10–20 s after thallium; thallium flux rate (normalised fluorescence) at 10 µM;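 active = thallium flux rate significantly above the same plate's solvent-only control wells, beyond their mean plus 3 SD; inconclusive = the two replicate wells gave conflicting results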
KCC2 retest ouab: KCC2 inhibitors and activators, ouabain retest, confirmation, HEK-KCC2 cells | HEK293-KCC2, thallium flux FluoZin2 fluorescence; bidirectional: low = inhibitor, high = activator | raw Tl+ flux slope (below DMSO = inhibition, above = activation) at 10 µM | shares compounds with KCC2 mod | actives 48% (n = 3,700);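 active = thallium flux slope beyond 3 SD from same-plate DMSO control mean in most replicates, usually higher, sometimes lower; inconclusive = repeat tests gave conflicting results; inactive = no significant difference from controls in most replicates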;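 also: slope of initial-normalized fluorescence between seconds 10 and 20 after thallium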
HEK counter2: native HEK Tl+ uptake effects, second counter-screen – HEK cells, counterscreen 2, counter-screen for KCC2 modulator project, confirmation. actives 33% (n = 3,700). shares compounds with KCC2 mod. thallium flux slope at 10 µM. AID 1718, 2009. HEK293 parental, thallium flux FluoZin-2 fluorescence slope;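 active = thallium flux slope above the same plate's solvent-control mean plus 3 SD in both duplicate wells; inconclusive = duplicate wells that disagreed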;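 also: run without ouabain in cells lacking the KCC2 cotransporter; slope of fluorescence scaled to its starting value between 10 and 20 s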
Starred values were filed as active, the others as inactive; i = inactive; u = inconclusive; x = not tested or not shown. Only some compounds are listed: those with a hit (about 4.1% of all), similar ones and a draw of the others.

SMILES	KCNQ1 act	KCNK3 block	hERG protect	KCNK9 block	KCNQ1 inh	KCC2 mod	KCC2 secondary	KCC2 bumet counter	KCC2 secondary2	HEK293 Tl flux	KCC2 retest ouab	HEK counter2
CC(=O)Oc1ccc(C(=O)Cc2ccc3ccccc3n2)c(O)c1C	i	i	0	i	i	0.45	x	x	x	x	x	x
Cc1cc(OC(C)C)nc(NCc2ccccc2)n1	i	i	-4	i	i	-0.73	x	x	x	x	x	x
CCCCn1c2c(c(=N)c3ccccc31)CCC2	i	i	-17	i	i	-1.2	x	x	x	x	x	x
Cc1cccc(Nc2nnc(SCC(=O)Nc3ncc(C(F)(F)F)cc3Cl)s2)c1C	i	i	-9	i	i	-3.6*	0.0059	0.0052	0.024*	0.0067	u	0.01
CC(C)(C)C(=O)NC(=S)NNC(=O)c1ccc(Cl)cc1Cl	16*	i	-9	i	i	38*	0.031*	0.05*	0.039	0.053*	0.058*	0.017*
Cc1ccc(-n2nnnc2SCC(=O)NC2CCCc3ccccc32)cc1 (stereo not drawn)	i	i	-5	i	i	-4.6*	0.0068	0.0033*	0.026*	u	0.014*	0.0095
N#Cc1c(NC(=S)NC(=O)Cc2cccs2)sc2c1CCCCC2	i	i	-14	i	i	7.4*	0.0086	0.02*	0.028	0.0093*	u	0.0099
CC1CCCN(C(=O)c2ccc3c(=O)n(C4CCCC4)c(=S)[nH]c3c2)C1 (stereo not drawn)	i	i	-3	i	i	15*	0.011	0.025*	u	0.022*	u	0.011
O=C(OCc1nnc(-c2ccc(Cl)cc2)o1)c1ccc(=O)n(Cc2ccccc2)n1	i	i	-4	i	i	-0.013	x	x	x	x	x	x
Cc1cc(/C=C2\SC(=S)NC2=O)c(C)n1-c1ccccc1	i	i	2	i	i	24*	0.011	0.047*	0.036	0.029*	u	0.013*
CC(C)Oc1c(N2CCOCC2)c(=O)c1=O	i	i	-11	i	i	0.11	x	x	x	x	x	x
S=c1[nH]nc(-c2ccc(Cl)cc2Cl)n1Cc1ccccc1	i	i	-3	i	i	9*	0.0059	0.039*	u	0.021*	0.034*	0.023*
O=C(NNC(=O)c1sccc1-n1cccc1)c1ccccc1	i	i	-3	i	i	1.9	x	x	x	x	x	x
CCN(CC)C(=S)NC(=O)C12CC3CC(CC(C3)C1)C2	i	i	-5	i	i	20*	0.0059	0.055*	0.042*	0.028*	0.043*	0.034*
COc1ccc(NC(=S)NC(=O)c2ccc(Br)o2)cc1	17*	i	9.4*	i	i	100*	0.057*	0.14*	0.061*	0.12*	0.11*	0.053*
Cc1onc(-c2ccccc2)c1C(=O)NC(=S)NNC(=O)c1ccco1	i	i	-13	i	i	6.6*	0.018	0.014*	0.03	0.014*	0.021	0.015*
CCOC(=O)N1CCN(C(=S)NC(=O)C23CC4CC(CC(C4)C2)C3)CC1	i	i	-6	i	i	5.9*	0.01	0.03*	0.037	0.012*	u	0.011
O=C(OCC(=O)N1CCN(c2ccccc2)CC1)c1cccc(Cl)c1	i	i	-10	i	i	-1.1	x	x	x	x	x	x
CC(CCc1ccccc1)NC(=O)c1cccs1 (stereo not drawn)	i	i	4.9*	i	i	x	x	x	x	x	x	x
COc1ccc(-c2noc(C3CCCN(S(=O)(=O)c4ccc(C)c(Cl)c4)C3)n2)cc1OC (stereo not drawn)	i	i	-15	i	i	-0.54	x	x	x	x	x	x
CCOc1ccc2nc(NC(=S)N(C)C)sc2c1	i	i	-14	i	i	x	0.018*	0.13*	0.033	0.047*	0.057*	0.02*
CCCn1nc([N+](=O)[O-])c(C(C#N)c2nc3ccccc3o2)c(Cl)c1=O (stereo not drawn)	i	i	-16	i	6*	-6.6*	0.0072	u	0.022*	0.0058*	0.012*	0.0089
CCOC(=O)/C(C)=N/NC(=O)c1ccc([N+](=O)[O-])cc1	11*	i	10*	i	i	23*	0.0094*	0.032*	0.038*	0.034*	0.039*	0.025*
CCOCCCNC(=O)/C(C#N)=C/c1cc(Br)c(O)c(Br)c1	i	i	-12	i	i	-4*	0.0073	0.004	0.029	0.0069	0.017	0.0096
O=C(NCCc1ccccn1)C(F)(F)C(F)(F)C(F)(F)C(F)(F)C(F)(F)C(F)(F)C(F)(F)C(F)F	i	i	-8	i	i	-0.091	x	x	x	x	x	x
O=C(c1ccncc1)N1N=C(c2ccc(Br)cc2)CC1c1ccccc1O (stereo not drawn)	i	i	-5	i	i	x	x	x	x	x	x	x
